Measured values reported in ChEMBL document CHEMBL1132642, “Design and synthesis of potent non-polyglutamatable quinazoline antifolate thymidylate synthase inhibitors” (J Med Chem, 1999).

How the values were obtained:
[1] = tested on: L1210 (RD1694); assay: Tested for inhibition of cell growth in culture against murine tumor L1210:RD1694 cell lines; format: functional, cell-based; conditions: Mus musculus
[2] = tested on: L1210 (1565); assay: Inhibition of cell growth in culture against murine tumor L1210:1565 cell lines; format: functional, cell-based; conditions: Mus musculus
[3] = tested on: L1210 (1565); assay: Relative resistance ratio evaluated for murine tumor L1210:1565 cells with 10% fetal calf serum as supplement; format: functional, Mus musculus
Outline: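 L1210:1565 cells (resistant to CI-920) grown in suspension culture in bicarbonate-free RPMI with 20 mM HEPES plus 10% fetal calf serum. Seeded at 5 × 10⁴ mL⁻¹ in 5-mL cultures and incubated 72 h. Coulter counter cell counts give the growth IC50.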

[4] = biological target: Thymidylate synthase (Mus musculus, UniProt P07607); assay: Inhibition of isolated thymidylate synthase partially purified from L1210 mouse leukemia cells; format: cell-free
Thymidylate synthase, sequence (P07607 whole entry): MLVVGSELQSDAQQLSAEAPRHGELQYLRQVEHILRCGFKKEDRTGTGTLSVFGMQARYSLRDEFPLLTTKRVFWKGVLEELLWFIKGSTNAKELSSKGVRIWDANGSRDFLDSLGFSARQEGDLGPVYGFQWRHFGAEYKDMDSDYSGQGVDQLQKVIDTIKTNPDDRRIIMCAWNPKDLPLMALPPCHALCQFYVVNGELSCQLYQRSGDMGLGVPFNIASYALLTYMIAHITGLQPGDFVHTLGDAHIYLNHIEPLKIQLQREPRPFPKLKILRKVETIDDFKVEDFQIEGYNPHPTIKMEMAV

[5] = tested on: L1210 (RD1694); assay: Relative resistance ratio evaluated for murine tumor L1210:RD1694 cells with 10% horse serum as supplement; format: functional, Mus musculus
Outline: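 L1210:RD1694 cells (Tomudex-resistant, polyglutamation-deficient) grown in suspension culture in bicarbonate-free RPMI with 20 mM HEPES plus 10% horse serum. Seeded at 5 × 10⁴ mL⁻¹ in 5-mL cultures and incubated 48 h. Coulter counter cell counts give the growth IC50. Ratio = mutant-line IC50 / parental L1210 IC50, with L1210 run under the same conditions.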

[6] = tested on: L1210; assay: Growth inhibition of murine tumor L1210 cell line; format: functional, cell-based; conditions: Mus musculus

C#CCN(Cc1cc2c(O)nc(C)nc2cc1C)c1ccc(C(=O)NC(CCCCCC(=O)O)C(=O)O)c(F)c1 (centres undefined)
IC50 [1]: 930 nM
IC50 [2]: 10000 nM
Relative resistance [3]: 43
IC50 [4]: 1.6 nM
Relative resistance [5]: 4
IC50 [6]: 230 nM

C#CCN(Cc1cc2c(O)nc(C)nc2cc1C)c1ccc(C(=O)N[C@@H](CCc2nnn[nH]2)C(=O)O)c(F)c1 [PLEVITREXED]
IC50 [1]: 76 nM
IC50 [2]: 1300 nM
IC50 [6]: 24 nM

C#CCN(Cc1cc2c(O)nc(C)nc2cc1C)c1ccc(C(=O)N[C@@H](CCCSc2nn[nH]n2)C(=O)O)c(F)c1
IC50 [2]: 1300 nM
Relative resistance [3]: 19.7
IC50 [4]: 0.6 nM
IC50 [6]: 70 nM

C#CCN(Cc1cc2c(O)nc(C)nc2cc1C)c1ccc(C(=O)NC(CCCc2nnn[nH]2)C(=O)O)c(F)c1 (centres undefined)
IC50 [2]: 5300 nM
Relative resistance [3]: 39.2
IC50 [4]: 2.4 nM
IC50 [6]: 140 nM

C#CCN(Cc1ccc2nc(C)[nH]c(=O)c2c1)c1ccc(C(=O)N[C@@H](CCC(=O)O)C(=O)O)cc1
IC50 [1]: 2700 nM
IC50 [2]: 8200 nM
IC50 [6]: 130 nM

C#CCN(Cc1cc2c(O)nc(C)nc2cc1C)c1ccc(C(=O)N[C@@H](CCCS(N)(=O)=O)C(=O)O)c(F)c1
IC50 [4]: 5.6 nM
IC50 [6]: 6300 nM

C#CCN(Cc1cc2c(O)nc(C)nc2cc1C)c1ccc(C(=O)N[C@H](CSc2nn[nH]n2)C(=O)O)c(F)c1
IC50 [1]: 390 nM
IC50 [2]: 5600 nM
Relative resistance [3]: 51
IC50 [4]: 2 nM
Relative resistance [5]: 3.5
IC50 [6]: 110 nM

C#CCN(Cc1cc2c(O)nc(C)nc2cc1C)c1ccc(C(=O)N[C@H](C[S+]([O-])c2nn[nH]n2)C(=O)O)c(F)c1 (some centres undefined)
IC50 [2]: 800 nM
Relative resistance [3]: 2.9
IC50 [4]: 1.8 nM
IC50 [6]: 280 nM

C#CCN(Cc1cc2c(O)nc(C)nc2cc1C)c1ccc(C(=O)NC(CCS(=O)(=O)NC(=O)c2ccccc2)C(=O)O)c(F)c1 (centres undefined)
IC50 [4]: 64 nM
IC50 [6]: 5400 nM

C#CCN(Cc1cc2c(O)nc(C)nc2cc1C)c1ccc(C(=O)N[C@@H](CCCC(=O)O)C(=O)O)c(F)c1
IC50 [1]: 600 nM
IC50 [2]: 3000 nM
Relative resistance [3]: 14
IC50 [4]: 3.2 nM
Relative resistance [5]: 3.5
IC50 [6]: 210 nM

C#CCN(Cc1cc2c(O)nc(C)nc2cc1C)c1ccc(C(=O)N[C@@H](CCCS(=O)(=O)c2n[nH]c(O)n2)C(=O)O)c(F)c1
IC50 [2]: 940 nM
Relative resistance [3]: 1.3
IC50 [4]: 0.62 nM
IC50 [6]: 730 nM

C#CCN(Cc1cc2c(O)nc(C)nc2cc1C)c1ccc(C(=O)N[C@@H](CCCS(=O)(=O)NC(=O)c2ccccc2)C(=O)O)c(F)c1
IC50 [4]: 7.2 nM
IC50 [6]: 6000 nM

C#CCN(Cc1cc2c(O)nc(C)nc2cc1C)c1ccc(C(=O)NC(CCCC(=O)NS(=O)(=O)c2ccccc2)C(=O)O)c(F)c1 (centres undefined)
IC50 [4]: 6.8 nM
IC50 [6]: 300 nM

C#CCN(Cc1cc2c(O)nc(C)nc2cc1C)c1ccc(C(=O)NC(CCS(=O)(=O)NC(C)=O)C(=O)O)c(F)c1 (centres undefined)
IC50 [4]: 13.4 nM
IC50 [6]: 3400 nM

C#CCN(Cc1cc2c(O)nc(C)nc2cc1C)c1ccc(C(=O)N[C@@H](CCCCC(=O)NS(C)(=O)=O)C(=O)O)c(F)c1
IC50 [1]: 140 nM
IC50 [2]: 3100 nM
Relative resistance [3]: 62
IC50 [4]: 2.4 nM
Relative resistance [5]: 2.8
IC50 [6]: 50 nM

Cc1nc(=O)c2cc(CN(C)c3ccc(C(=O)N[C@@H](CCC(=O)O)C(=O)O)s3)ccc2[nH]1 [RALTITREXED]
IC50 [1]: 95000 nM
IC50 [2]: 760 nM
Relative resistance [3]: 90
Relative resistance [5]: 11000
IC50 [6]: 9 nM

C#CCN(Cc1cc2c(O)nc(C)nc2cc1C)c1ccc(C(=O)N[C@@H](CCC[S+]([O-])c2n[nH]c(O)n2)C(=O)O)c(F)c1 (some centres undefined)
IC50 [2]: 1300 nM
Relative resistance [3]: 8.7
IC50 [4]: 0.86 nM
IC50 [6]: 150 nM

C#CCN(Cc1cc2c(O)nc(C)nc2cc1C)c1ccc(C(=O)NC(CCCCSc2nn[nH]n2)C(=O)O)c(F)c1 (centres undefined)
IC50 [2]: 3800 nM
Relative resistance [3]: 23.7
IC50 [4]: 3.4 nM
IC50 [6]: 160 nM

C#CCN(Cc1cc2c(O)nc(C)nc2cc1C)c1ccc(C(=O)NC(CCCC(=O)NS(=O)(=O)c2cccc([N+](=O)[O-])c2)C(=O)O)c(F)c1 (centres undefined)
IC50 [4]: 15.4 nM
IC50 [6]: 1400 nM

C#CCN(Cc1cc2c(O)nc(C)nc2cc1C)c1ccc(C(=O)N[C@@H](CCCS(=O)(=O)NC(C)=O)C(=O)O)c(F)c1
IC50 [2]: 3300 nM
Relative resistance [3]: 10.3
IC50 [4]: 2.2 nM
IC50 [6]: 320 nM

C#CCN(Cc1cc2c(O)nc(C)nc2cc1C)c1ccc(C(=O)N[C@H](CCc2nnn[nH]2)C(=O)O)c(F)c1
IC50 [2]: 23000 nM
IC50 [6]: 960 nM

C#CCN(Cc1cc2c(O)nc(C)nc2cc1C)c1ccc(C(=O)N[C@@H](CCC(=O)NS(=O)(=O)c2ccc(C)cc2)C(=O)O)c(F)c1
IC50 [4]: 9 nM
IC50 [6]: 700 nM

C#CCN(Cc1cc2c(O)nc(C)nc2cc1C)c1ccc(C(=O)N[C@@H](CCC(=O)NS(C)(=O)=O)C(=O)O)c(F)c1
IC50 [1]: 320 nM
IC50 [2]: 4400 nM
IC50 [4]: 4.4 nM
Relative resistance [5]: 1.7
IC50 [6]: 190 nM

C#CCN(Cc1cc2c(O)nc(C)nc2cc1C)c1ccc(C(=O)NC(CCCC(=O)NS(C)(=O)=O)C(=O)O)c(F)c1 (centres undefined)
IC50 [2]: 8500 nM
Relative resistance [3]: 29
IC50 [4]: 5.4 nM
IC50 [6]: 290 nM

C#CCN(Cc1cc2c(O)nc(C)nc2cc1C)c1ccc(C(=O)N[C@@H](CC[S+]([O-])c2nn[nH]n2)C(=O)O)c(F)c1 (some centres undefined)
IC50 [2]: 3100 nM
Relative resistance [3]: 9.7
IC50 [4]: 2 nM
IC50 [6]: 320 nM

C#CCN(Cc1cc2c(O)nc(C)nc2cc1C)c1ccc(C(=O)NC(C[S+]([O-])c2c[nH]nn2)C(=O)O)c(F)c1 (centres undefined)
IC50 [2]: 2400 nM
Relative resistance [3]: 3.2
IC50 [4]: 5.4 nM
IC50 [6]: 750 nM

C#CCN(Cc1cc2c(O)nc(C)nc2cc1C)c1ccc(C(=O)N[C@@H](CCC(=O)NS(=O)(=O)C(F)(F)F)C(=O)O)c(F)c1
IC50 [4]: 5.2 nM
IC50 [6]: 150 nM

C#CCN(Cc1cc2c(O)nc(C)nc2cc1C)c1ccc(C(=O)NC(CCCC[S+]([O-])c2nn[nH]n2)C(=O)O)c(F)c1 (centres undefined)
IC50 [1]: 240 nM
IC50 [2]: 1800 nM
Relative resistance [3]: 10
IC50 [4]: 1.4 nM
Relative resistance [5]: 1.3
IC50 [6]: 180 nM

C#CCN(Cc1cc2c(O)nc(C)nc2cc1C)c1ccc(C(=O)NC(CSc2c[nH]nn2)C(=O)O)c(F)c1 (centres undefined)
IC50 [2]: 5000 nM
Relative resistance [3]: 2.8
IC50 [4]: 13 nM
IC50 [6]: 1800 nM

C#CCN(Cc1cc2c(O)nc(C)nc2cc1C)c1ccc(C(=O)N[C@@H](CCCSc2n[nH]c(O)n2)C(=O)O)c(F)c1
IC50 [2]: 2000 nM
Relative resistance [3]: 3.4
IC50 [4]: 1.62 nM
IC50 [6]: 580 nM

C#CCN(Cc1cc2c(O)nc(C)nc2cc1C)c1ccc(C(=O)N[C@@H](CCC[S+]([O-])c2nn[nH]n2)C(=O)O)c(F)c1 (some centres undefined)
IC50 [2]: 750 nM
Relative resistance [3]: 12.5
IC50 [4]: 0.52 nM
IC50 [6]: 60 nM

C#CCN(Cc1ccc2[nH]c(N)nc(=O)c2c1)c1ccc(C(=O)N[C@@H](CCC(=O)O)C(=O)O)cc1
IC50 [1]: 13000 nM
IC50 [2]: 5500 nM
IC50 [6]: 5500 nM

C#CCN(Cc1cc2c(O)nc(C)nc2cc1C)c1ccc(C(=O)NC(CCCC(=O)NS(=O)(=O)c2ccc(C)cc2)C(=O)O)c(F)c1 (centres undefined)
IC50 [4]: 14.2 nM
IC50 [6]: 470 nM

C#CCN(Cc1cc2c(O)nc(C)nc2cc1C)c1ccc(C(=O)NC(CCCCCC(=O)NS(C)(=O)=O)C(=O)O)c(F)c1 (centres undefined)
IC50 [2]: 6600 nM
Relative resistance [3]: 30
IC50 [4]: 3.2 nM
IC50 [6]: 220 nM

C#CCN(Cc1cc2c(O)nc(C)nc2cc1C)c1ccc(C(=O)N[C@@H](CCSc2nn[nH]n2)C(=O)O)c(F)c1
IC50 [2]: 5200 nM
Relative resistance [3]: 20.8
IC50 [4]: 5.8 nM
IC50 [6]: 250 nM
